{
  "source": "ChEMBL document CHEMBL2163314",
  "about": "“Potent aminocyclitol glucocerebrosidase inhibitors are subnanomolar pharmacological chaperones for treating gaucher disease” (J Med Chem, 2012)",
  "experiment": "Agonist activity at glucosylceramidase […] mutant in lymphoblast obtained from Gaucher disease patient using 4-methylumbelliferyl-beta-D-glucopyranoside as substrate preincubated at 5 nM for 3 days measured 2 hrs post substrate addition by fluorescence assay relative to untreated control",
  "assay_type": "functional, Homo sapiens",
  "how_it_was_run": "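L444P homozygous lymphoblasts from a GD type 2 patient, cultured in RPMI-1640 with 15% FBS at 37 °C, 5% CO2, seeded 2 × 10^5 cells/well and treated 3 days. Sonicated water lysate assayed with 6 mM 4-MU-β-glucoside at pH 5.2 (citrate phosphate, taurocholate, Triton X-100), 37 °C for 2 h. Fluorescence at 355/460 nm, relative to untreated cells; triplicate.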",
  "data": [
    {"molecule": "CCCCCCCCCN[C@H]1[C@H](O)[C@@H](O)[C@H](O)[C@@H](O)[C@@H]1OCCCCCCCCC.Cl", "values": [
      {"measurement": "fold change (FC)", "result": 1.2}
    ]}
  ]
}
